Assay [1] deals with MCF7. As to the kind of experiment: Induction of apoptosis in human MCF7 cells assessed as accumulation at subG1 phase at 10 uM after 24 hrs by PI staining-based flow cytometric analysis (reference value: 2.98%). In kind it is functional. For orientation: A flow cytometer gives signals particle by particle.
In assay [2] the test system is HeLa. Kind of assay: Induction of apoptosis in human HeLa cells assessed as accumulation at subG1 phase at 20 uM after 48 hrs by PI staining-based flow cytometric analysis (reference value: 2.89%). In kind it is functional.
Assay [3] has as its system HeLa. As to the kind of experiment: Induction of cell cycle arrest in human HeLa cells assessed as accumulation at G2/M phase at 20 uM after 48 hrs by PI staining-based flow cytometric analysis (reference value: 25.44%). In kind it is functional.
The subject of assay [4] is Bel-7402. Kind of assay: Induction of autophagy in human Bel7402 cells assessed as increase in autophagosome formation at 20 and 40 uM after 72 hrs by AO staining-based fluorescence microscopic analysis. In kind it is functional, cell-based. An outline of the steps:
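Cells in RPMI 1640/10% FBS were exposed to compound or 0.1% DMSO for 72 h: MCF-7 at 5 and 10 µM, HeLa and BEL-7402 at 20 and 40 µM. They were incubated with […] acridine orange for 15 min, washed with PBS, and acidic vesicles were imaged by inverted fluorescence microscopy.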

A short description of assay [5]: Cytotoxicity against human Bel7402 cells after 3 days by MTT assay. The class given is functional, cell-based. The settings on record: Bel-7402, 72 h. An outline of the steps:
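MCF-7, HeLa and BEL-7402 cells were grown in RPMI 1640 with 10% heat-inactivated FBS, 1 mM glutamine and penicillin/streptomycin at 37 °C under 5% CO2. They were exposed to compound for 3 days, then read by MTT at 570 nm. Viability was taken as treated/control absorbance, and IC50 was derived from it. Values are mean SD of three independent experiments.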

The test system of assay [6] is HeLa. As to the kind of experiment: Induction of cell cycle arrest in human HeLa cells assessed as accumulation at G0/G1 phase at 20 uM after 72 hrs by PI staining-based flow cytometric analysis (reference value: 45.70%). In kind it is functional.
The test system of assay [7] is HeLa. As to the kind of experiment: Induction of autophagy in human HeLa cells assessed as autophagic cell formation at 40 uM after 72 hrs by MDC staining-based flow cytometric analysis (reference value: 1.92%). In kind it is functional.
Assay [8] concerns MCF7. Kind of assay: Induction of autophagy in human MCF7 cells at 5 uM after 72 hrs by MDC staining-based flow cytometric analysis (reference value: 2.54%). The class given is functional.
For assay [9], the system named is MCF7. Kind of assay: Induction of autophagy in human MCF7 cells assessed as increase in autophagosome formation at 5 and 10 uM after 72 hrs by MDC staining-based fluorescence microscopic analysis. In kind it is functional, cell-based.
The test system of assay [10] is MCF7. Kind of assay: Induction of cell cycle arrest in human MCF7 cells assessed as accumulation at G2/M phase at 10 uM after 48 hrs by PI staining-based flow cytometric analysis (reference value: 19.85%). The class given is functional.
For assay [11], the system named is MCF7. As to the kind of experiment: Induction of cell cycle arrest in human MCF7 cells assessed as accumulation at G0/G1 phase at 10 uM after 48 hrs by PI staining-based flow cytometric analysis (reference value: 50.76%). The class given is functional.
The subject of assay [12] is HeLa. As to the kind of experiment: Induction of cell cycle arrest in human HeLa cells assessed as accumulation at G2/M phase at 20 uM after 72 hrs by PI staining-based flow cytometric analysis (reference value: 25.44%). The class given is functional.
Assay [13] deals with MCF7. As to the kind of experiment: Induction of autophagy in human MCF7 cells at 10 uM after 72 hrs by MDC staining-based flow cytometric analysis (reference value: 2.54%). The class given is functional.
The subject of assay [14] is HeLa. As to the kind of experiment: Induction of autophagy in human HeLa cells assessed as increase in LC3-2 level at 20 and 40 uM after 48 hrs by Western blot analysis. The class given is functional, cell-based. An outline of the steps: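 Cells were treated with or without compound for 48 h: MCF-7 at 5 and 10 µM, HeLa and BEL-7402 at 20 and 40 µM. Total protein (10 µg) in SDS sample buffer (pH 6.8) was run on 8–15% SDS-PAGE and transferred to PVDF. LC3-I/LC3-II were probed with HRP secondary antibody and ECL detection. The assay was repeated at least three times.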
(In general: Immunoblotting shows a protein as a band on a membrane.)

Assay [15] concerns Bel-7402. Kind of assay: Induction of cell cycle arrest in human Bel7402 cells assessed as accumulation at G0/G1 phase at 20 uM after 48 hrs by PI staining-based flow cytometric analysis (reference value: 49.44%). In kind it is functional.
Assay [16] deals with HeLa. Kind of assay: Induction of autophagy in human HeLa cells assessed as autophagosome accumulation at 20 uM after 72 hrs by MDC staining-based flow cytometric analysis (reference value: 1.92%). In kind it is functional.

As a reminder, the IC50 is the point on the concentration scale where inhibition reaches its midpoint.

Activity calls are given as the source filed them. The rule behind the calls is not given here.

As to `Cc1ccc(S(=O)(=O)N[C@H](Cc2ccccc2)C(=O)OC[C@H](Cc2ccccc2)NC(=O)c2ccccc2)cc1`, the Activity in [1] worked out at 3.38%; in assay [2], 2.12%; in assay [3], 22.18%; in [6] it was 48.1%; in assay [7], 49.37%; in [8] it was 40.31%. In addition, the Activity is reported as 20.05% in assay [10]; 48.81% in assay [11]; 21.52% in [12]; 56.08% in assay [13]; 47.63% in assay [15]; 26.11% in assay [16]. Moreover, the outcome in assay [4], in assay [9] and in [14] was Active. This molecule gave an IC50 in assay [5] of 12.5 µM.

The record behind these values is ChEMBL document CHEMBL3763127, “Design, synthesis and biological evaluation of novel asperphenamate derivatives” (Eur J Med Chem, 2016).
